# Data taken from ChEMBL document CHEMBL4425108, “A Selective and Slowly Reversible Inhibitor of l-Type Amino Acid Transporter 1 (LAT1) Potentiates Antiproliferative Drug Efficacy in Cancer Cells” (J Med Chem, 2016).
# Calls of active or inactive are those of the source. The calls are words filed in the database; no cut-off is given here.
# Experiments:
# MCF7 [1] = test: Antiproliferative activity against human MCF7 cells assessed as reduction in cell viability at 25 measured after 48 hrs by resazurin dye-based fluorimetric analysis; format: functional
# Procedure, shortened: (§1)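 MCF-7 cells were seeded at 2 × 10^4 cells/well on collagen-coated plates and treated one day later. Agents were given alone or combined (25 or 100 µM with 100 µM partner drug) in growth medium for 3 days. Viability was read daily by resazurin fluorescence (ex 560/em 590 nm) and expressed relative to untreated controls.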
# [2] = Ratio of IC50 for human MCF7 cells to IC50 for [14C]-L-leucine uptake at LAT1 in human MCF7 cells
# [3] = target: T1, Large neutral amino acids transporter small subunit 2 (Homo sapiens) (UniProt Q9UHI5); test: Competitive inhibition of [14C]-L-alanine uptake at LAT2 in human MCF7 cells at 100 uM preincubated for 10 mins followed by addition of substrate measured during 5 mins by liquid scintillation counting; format: cell-based
# T1 sequence (whole entry): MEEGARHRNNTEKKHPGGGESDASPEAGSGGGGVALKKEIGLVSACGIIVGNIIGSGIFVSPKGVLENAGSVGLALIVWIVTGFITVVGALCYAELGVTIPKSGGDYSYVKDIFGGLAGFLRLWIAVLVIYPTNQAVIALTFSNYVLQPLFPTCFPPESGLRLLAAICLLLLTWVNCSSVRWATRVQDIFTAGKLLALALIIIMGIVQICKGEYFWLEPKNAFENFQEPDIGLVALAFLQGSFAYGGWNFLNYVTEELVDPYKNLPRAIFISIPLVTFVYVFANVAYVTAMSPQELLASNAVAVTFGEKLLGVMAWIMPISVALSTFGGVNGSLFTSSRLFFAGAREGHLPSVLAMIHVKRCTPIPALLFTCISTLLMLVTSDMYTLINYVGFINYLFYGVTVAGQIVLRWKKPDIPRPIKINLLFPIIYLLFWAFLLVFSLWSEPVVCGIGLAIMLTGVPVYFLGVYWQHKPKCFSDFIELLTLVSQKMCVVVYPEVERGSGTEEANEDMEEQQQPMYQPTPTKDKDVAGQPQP
# Procedure, shortened: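 MCF-7 cells were seeded at 1 × 10^5 cells/well and used one day later. Cells were washed and pre-incubated 10 min at 37 °C in HEPES-buffered HBSS (choline chloride, pH 7.4). Uptake of 10.0 µM [14C]-L-alanine ran 5 min at 37 °C with test agent (1–1000 µM) or DMSO blank. Cells were then given three ice-cold washes, lysed in 0.1 M NaOH and counted by liquid scintillation; n=3.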
# [4] = Metabolic stability in mouse liver microsomes at 37 degreeC in presence of NADPH regenerating system measured after 2 hrs by HPLC analysis; format: ADME, Microsome
# Procedure, shortened: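 Incubated at 37 °C for 2 h with mouse liver S9 fraction or with mouse liver microsomes plus NADPH; monitored by UV-HPLC chromatograms.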
# [5] = target: T2, Large neutral amino acids transporter small subunit 1 (Homo sapiens, UniProt Q01650); test: Drug uptake in human MCF7 cells assessed as LAT1 mediated drug transport per mg of protein at 100 uM measured 5 mins after cold wash by HPLC analysis; format: ADME, cell-based; conditions: mcf7, 5 min
# Procedure, shortened: (§2)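 MCF-7 monolayers were incubated with 100 µM compound in HBSS at 37 °C for 5 or 30 min. Cells got three washes with ice-cold or warm (37 °C) HBSS; in the warm 30 min arm they were washed after 5 min and again after 30 min. Lysates (0.1 M NaOH) were quantified by HPLC-UV against a spiked lysate standard curve and normalised to protein (Bio-Rad assay).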
# [6] = target: T2, Large neutral amino acids transporter small subunit 1; test: Competitive binding to LAT1 in human MCF7 cells at 100 uM after 30 mins in presence of MCT1 inhibitor phloretin by HPLC analysis; format: cell-based
# Procedure, shortened: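 MCF-7 cells incubated 30 min at 37 °C in HBSS (pH 7.4) holding 100 µM test compound plus 500 µM competitor. Cells washed three times with ice-cold HBSS and lysed in 0.1 M NaOH. Cell-associated compound measured by HPLC against a lysate-spiked standard curve and normalised to protein. Mean ± SD, n=3.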
# [7] = Cmax in mouse brain at 23 umol/kg, ip administered as bolus by LC-MS analysis; format: ADME, organism-based; design: dose 23 umol/kg, route intraperitoneal; conditions: in vivo
# Procedure, shortened: (§3)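 Male adult mice (25 ± 5 g) given a single i.p. bolus at 23 µmol/kg. The dosing solution was 1.36 mM in 10% (v/v) DMSO, 20% (w/v) hydroxypropyl-β-cyclodextrin and 0.9% NaCl. Animals were decapitated at seven time points from 10 to 480 min. Plasma and tissues were acetonitrile-precipitated with repaglinide internal standard and analysed by LC-MS. Parameters were derived from concentration–time data, mean ± SEM (n=3).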
# [8] = fCmax in mouse heart at 23 umol/kg, ip administered as bolus by LC-MS analysis; format: ADME, organism-based; conditions: in vivo
# Procedure, shortened: (§4)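 Male mice (25 ± 5 g) dosed i.p. as a bolus at 23 µmol/kg in DMSO/hydroxypropyl-β-cyclodextrin/saline vehicle, sampled at time points 10–480 min; plasma and tissue homogenates (1:3 water) analysed by LC-MS. […] Mean ± SEM.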
# MCF7 [9] = test: Antiproliferative activity against human MCF7 cells assessed as reduction in cell viability at 100 measured after 72 hrs by resazurin dye-based fluorimetric analysis; format: functional; procedure, shortened: as §1
# [10] = fCmax in mouse liver at 23 umol/kg, ip administered as bolus by LC-MS analysis; format: ADME, organism-based; conditions: in vivo; procedure, shortened: as §4
# [11] = Terminal half life in mouse liver at 23 umol/kg, ip administered as bolus by LC-MS analysis; format: ADME, organism-based; conditions: read-out: beta t1/2; procedure, shortened: as §3
# Mus musculus = test: Binding affinity to LAT1 in mouse brain assessed as inhibition of [14C]-L-leucine uptake at 23 umol/kg, ip measured post perfusion with [14C]-L-leucine; format: functional, organism-based; conditions: TDE = time-dependent effect
# Procedure, shortened: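 Mice under ketamine/xylazine anaesthesia had the right common carotid artery cannulated. Brains were perfused at 37 °C, 2.5 mL/min, for 30 s with 0.157 µM [14C]-L-leucine, then 2 s with analyte-free buffer at 4 °C. Perfusion took place 10 or 180 min after 23 µmol/kg i.p. dosing.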
# [12] = Plasma concentration in mouse at 23 umol/kg, ip measured after 180 mins; format: ADME, organism-based
# [13] = AUC (0 to 480 min) in mouse prostate at 23 umol/kg, ip administered as bolus by LC-MS analysis; format: ADME, organism-based, Prostate gland; design: dose 23 umol/kg, time < 8 hr, route intraperitoneal; conditions: in vivo, 8 h; procedure, shortened: as §3
# [14] = Aqueous solubility of the compound measured after 4 hrs by HPLC method; format: physicochemical
# [15] = Terminal half life in mouse brain at 23 umol/kg, ip administered as bolus by LC-MS analysis; format: ADME, organism-based; conditions: read-out: beta t1/2; procedure, shortened: as §3
# [16] = Cmax in mouse heart at 23 umol/kg, ip administered as bolus by LC-MS analysis; format: ADME, organism-based; design: dose 23 umol/kg, route intraperitoneal; conditions: in vivo; procedure, shortened: as §3
# [17] = target: T1, Large neutral amino acids transporter small subunit 2 (Homo sapiens); test: Competitive inhibition of [14C]-L-alanine uptake at LAT2 in human MCF7 cells at 25 uM preincubated for 5 mins followed by addition of substrate measured during 5 mins by liquid scintillation counting; format: cell-based
# [18] = target: T2, Large neutral amino acids transporter small subunit 1; test: Drug uptake in human MCF7 cells assessed as LAT1 mediated drug transport per mg of protein at 100 uM measured 5 mins after warm wash by HPLC analysis; format: ADME, cell-based; conditions: mcf7, 5 min; procedure, shortened: as §2
# [19] = AUC (0 to 480 min) in mouse kidney at 23 umol/kg, ip administered as bolus by LC-MS analysis; format: ADME, organism-based; design: time < 8 hr, dose 23 umol/kg, route intraperitoneal; conditions: in vivo, 8 h; procedure, shortened: as §3
# [20] = Cmax in mouse plasma at 23 umol/kg, ip administered as bolus by LC-MS analysis; format: ADME, organism-based; design: dose 23 umol/kg, route intraperitoneal; procedure, shortened: as §3
# T2 sequence (Q01650 whole entry): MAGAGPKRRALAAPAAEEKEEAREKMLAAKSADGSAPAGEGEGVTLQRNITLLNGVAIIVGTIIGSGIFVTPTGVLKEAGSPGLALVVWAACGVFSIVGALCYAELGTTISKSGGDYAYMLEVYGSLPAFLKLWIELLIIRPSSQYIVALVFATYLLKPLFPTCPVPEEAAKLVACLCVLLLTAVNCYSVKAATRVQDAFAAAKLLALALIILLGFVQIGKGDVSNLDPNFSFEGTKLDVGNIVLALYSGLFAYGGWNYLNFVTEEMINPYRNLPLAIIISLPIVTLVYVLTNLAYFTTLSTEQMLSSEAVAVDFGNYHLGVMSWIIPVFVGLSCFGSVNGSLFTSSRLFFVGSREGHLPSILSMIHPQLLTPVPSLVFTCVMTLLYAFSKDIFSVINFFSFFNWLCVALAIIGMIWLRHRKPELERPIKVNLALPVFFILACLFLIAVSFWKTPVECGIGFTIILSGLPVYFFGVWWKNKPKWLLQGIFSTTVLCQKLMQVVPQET
smiles,measurement,setting,value
CNC(=O)COc1ccc(-c2c(C#N)c(NC(=O)c3cccc(C[C@H](N)C(=O)O)c3)n3c(nc4ccccc43)c2C#N)cc1,Activity,MCF7 [1],inactive
same,Ratio IC50,[2],6.9
same,inhibition,[3],3.93%
same,Stability,[4],Stable
same,Drug uptake,[5],2.8 nmol/mg
same,Activity,[6],Active
same,Cmax,[7],0.2 nmol/g
same,fCmax,[8],0.08 nmol/g
same,Activity,MCF7 [9],47.7%
same,fCmax,[10],0.38 nmol/g
same,half-life,[11],0.88 h
same,Activity,Mus musculus,Tde
same,concentration at 3 h,[12],0.23 µM
same,AUC,[13],1275 nmol/g/min
same,solubility at 4 h,[14],1160 µg/mL
same,half-life,[15],1.19 h
same,Cmax,[16],4.9 nmol/g
same,inhibition,[17],inactive
same,Drug uptake,[18],1.43 nmol/mg
same,AUC,[19],1426 nmol/g/min
same,Cmax,[20],19.5 µM
